Test results reported in ChEMBL document CHEMBL4138104, “Indole carboxylic acid esters of melampomagnolide B are potent anticancer agents against both hematological and solid tumor cells” (Eur J Med Chem, 2017).

Columns and labels:
Type in all cases: functional
[1] = system: SN12C; assay: Growth inhibition of human SN12C cells incubated for 48 hrs by sulforhodamine B assay
Method in brief: (§1)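 NCI-60 screen. Compounds were dosed at five concentrations spanning 10^-4 to 10^-8 M for 48 h at 37 °C. Cells were TCA-fixed, stained with 0.4% SRB and read at 515 nm against time-zero and vehicle controls. GI50 is the concentration giving a 50% reduction in net protein increase.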

[2] = system: SK-OV-3; assay: Growth inhibition of human SKOV3 cells incubated for 48 hrs by sulforhodamine B assay; conditions: SK-OV-3, 48 h; method in brief: as §1
[3] = system: HT-29; assay: Growth inhibition of human HT-29 cells incubated for 48 hrs by sulforhodamine B assay; conditions: HT-29, 48 h; method in brief: as §1
[4] = system: HCT-15; assay: Growth inhibition of human HCT15 cells incubated for 48 hrs by sulforhodamine B assay; conditions: HCT-15, 48 h; method in brief: as §1
[5] = system: SW-620; assay: Growth inhibition of human SW620 cells incubated for 48 hrs by sulforhodamine B assay; conditions: SW-620, 48 h
Method in brief: (§2)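 NCI-60 screen run at NCI. Cells grown in RPMI medium with 5% FBS and 2 mM L-glutamine, plated at 5,000–40,000 cells/well, and preincubated 24 h at 37 °C. Time-zero plates were TCA-fixed. Compounds came from DMSO stocks and were tested at five concentrations from 10^-4 to 10^-8 M for 48 h. Cells were then TCA-fixed, stained with 0.4% SRB, and OD read at 515 nm. GI50 is the concentration giving a 50% reduction in net protein increase versus control.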

[6] = system: SF-295; assay: Growth inhibition of human SF295 cells incubated for 48 hrs by sulforhodamine B assay; conditions: SF-295, 48 h; method in brief: as §1
[7] = system: OVCAR-5; assay: Growth inhibition of human OVCAR5 cells incubated for 48 hrs by sulforhodamine B assay; conditions: OVCAR-5, 48 h; method in brief: as §1
[8] = system: SF-268; assay: Growth inhibition of human SF268 cells incubated for 48 hrs by sulforhodamine B assay; conditions: SF-268, 48 h; method in brief: as §1
[9] = system: NCI-H460; assay: Growth inhibition of human NCI-H460 cells incubated for 48 hrs by sulforhodamine B assay; conditions: NCI-H460, 48 h; method in brief: as §1
[10] = system: MCF7; assay: Growth inhibition of human MCF7 cells incubated for 48 hrs by sulforhodamine B assay; conditions: MCF7, 48 h; method in brief: as §1
[11] = system: RPMI-8226; assay: Growth inhibition of human RPMI8226 cells incubated for 48 hrs by sulforhodamine B assay; conditions: RPMI-8226, 48 h; method in brief: as §1
[12] = system: SF-539; assay: Growth inhibition of human SF539 cells incubated for 48 hrs by sulforhodamine B assay; conditions: SF-539, 48 h; method in brief: as §1
[13] = system: NCI-H23; assay: Growth inhibition of human NCI-H23 cells incubated for 48 hrs by sulforhodamine B assay; conditions: NCI-H23, 48 h; method in brief: as §1
[14] = Cytotoxicity against human M9-ENL1 cells assessed as reduction in cell viability by trypan blue staining-based assay
Method in brief: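 M9-ENL1 AML cells (MLL-ENL-transduced human blood cells) plated at 10^6 cells/mL in alpha-MEM with 5% human plasma, 20% FBS, SCF, IL-3, IL-7 and FLT3. Drug diluted from DMSO stock into PBS, final DMSO ≤0.5%. After 24 h exposure, dead cells assessed by trypan blue and by flow cytometry (Annexin V/PI or Annexin V/7-AAD). Viability normalized to vehicle; EC50 from dose-response curves; triplicate.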

[15] = system: MOLT-4; assay: Growth inhibition of human MOLT4 cells incubated for 48 hrs by sulforhodamine B assay; conditions: MOLT-4, 48 h; method in brief: as §1
[16] = system: SNB-19; assay: Growth inhibition of human SNB19 cells incubated for 48 hrs by sulforhodamine B assay; conditions: SNB-19, 48 h; method in brief: as §2
[17] = system: UACC-257; assay: Growth inhibition of human UACC257 cells incubated for 48 hrs by sulforhodamine B assay; conditions: UACC-257, 48 h; method in brief: as §2
[18] = system: SK-MEL-28; assay: Growth inhibition of human SK-MEL-28 cells incubated for 48 hrs by sulforhodamine B assay; conditions: SK-MEL-28, 48 h; method in brief: as §1
[19] = system: LOX IMVI; assay: Growth inhibition of human LOXIMVI cells incubated for 48 hrs by sulforhodamine B assay; method in brief: as §1
[20] = system: U-251; assay: Growth inhibition of human U251 cells incubated for 48 hrs by sulforhodamine B assay; conditions: U-251, 48 h; method in brief: as §2
[21] = system: UO-31; assay: Growth inhibition of human UO31 cells incubated for 48 hrs by sulforhodamine B assay; conditions: UO-31, 48 h; method in brief: as §2
[22] = system: HCC 2998; assay: Growth inhibition of human HCC2998 cells incubated for 48 hrs by sulforhodamine B assay; conditions: HCC 2998, 48 h; method in brief: as §1
[23] = system: NCI-H322M; assay: Growth inhibition of human NCI-H322M cells incubated for 48 hrs by sulforhodamine B assay; method in brief: as §1
[24] = system: NCI/ADR-RES; assay: Growth inhibition of human NCI/ADR-RES cells incubated for 48 hrs by sulforhodamine B assay; method in brief: as §1
[25] = system: HOP-92; assay: Growth inhibition of human HOP92 cells incubated for 48 hrs by sulforhodamine B assay; conditions: HOP-92, 48 h; method in brief: as §1
[26] = system: UACC-62; assay: Growth inhibition of human UACC62 cells incubated for 48 hrs by sulforhodamine B assay; conditions: UACC-62, 48 h; method in brief: as §2
[27] = system: A498; assay: Growth inhibition of human A498 cells incubated for 48 hrs by sulforhodamine B assay; conditions: A498, 48 h; method in brief: as §1
[28] = system: HCT-116; assay: Growth inhibition of human HCT116 cells incubated for 48 hrs by sulforhodamine B assay; conditions: HCT-116, 48 h; method in brief: as §1
[29] = system: OVCAR-8; assay: Growth inhibition of human OVCAR8 cells incubated for 48 hrs by sulforhodamine B assay; conditions: OVCAR-8, 48 h; method in brief: as §1
[30] = system: NCI-H226; assay: Growth inhibition of human NCI-H226 cells incubated for 48 hrs by sulforhodamine B assay; conditions: NCI-H226, 48 h; method in brief: as §1
[31] = system: HL-60(TB); assay: Growth inhibition of human HL-60(TB) cells incubated for 48 hrs by sulforhodamine B assay; conditions: HL-60, 48 h
Method in brief: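 Performed at NCI's 60-line screen. Cells grown in RPMI with 5% FBS and 2 mM L-glutamine, plated 5,000–40,000 cells/well and incubated 24 h at 37 °C before compound addition. DMSO stocks were diluted in medium with gentamicin, and five concentrations spanning 10^-4 to 10^-8 M were tested. Exposure was 48 h. Cells were fixed with TCA, stained with SRB, and read at 515 nm. GI50 taken from log dose-response curves as 50% reduction in net protein increase versus control.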

[32] = system: KM12; assay: Growth inhibition of human KM12 cells incubated for 48 hrs by sulforhodamine B assay; conditions: KM12, 48 h; method in brief: as §1
[33] = system: NCI-H522; assay: Growth inhibition of human NCI-H522 cells incubated for 48 hrs by sulforhodamine B assay; conditions: NCI-H522, 48 h; method in brief: as §1
[34] = system: CCRF-CEM; assay: Growth inhibition of human CCRF-CEM cells incubated for 48 hrs by sulforhodamine B assay; method in brief: as §1
[35] = system: RXF 393; assay: Growth inhibition of human RXF393 cells incubated for 48 hrs by sulforhodamine B assay; conditions: RXF 393, 48 h; method in brief: as §1
[36] = system: Malme-3M; assay: Growth inhibition of human MALME-3M cells incubated for 48 hrs by sulforhodamine B assay; method in brief: as §1
[37] = system: A549; assay: Growth inhibition of human A549/ATCC cells incubated for 48 hrs by sulforhodamine B assay; conditions: A549, 48 h; method in brief: as §1

Compound	GI50 [1] [nM]	GI50 [2] [nM]	GI50 [3] [nM]	GI50 [4] [nM]	GI50 [5] [nM]	GI50 [6] [nM]	GI50 [7] [nM]	GI50 [8] [nM]	GI50 [9] [nM]	GI50 [10] [nM]	GI50 [11] [nM]	GI50 [12] [nM]	GI50 [13] [nM]	EC50 [14] [nM]	GI50 [15] [nM]	GI50 [16] [nM]	GI50 [17] [nM]	GI50 [18] [nM]	GI50 [19] [nM]	GI50 [20] [nM]	further results
C=C1C(=O)O[C@@H]2[C@H]3O[C@]3(C)CC/C=C(/COC(=O)CCCc3c[nH]c4ccccc34)CC[C@@H]12	1900	17300	1710	1610	1840	5690	1890	1690	4540	1420	2310	1630	1720	2000	1530	2590	2030	1700	1550	1950	GI50 [21]: 1410 nM; GI50 [22]: 1790 nM; GI50 [23]: 13800 nM; GI50 [24]: 2900 nM; GI50 [25]: 1680 nM; GI50 [26]: 1840 nM; GI50 [27]: 11900 nM; GI50 [28]: 960 nM; GI50 [29]: 3380 nM; GI50 [30]: 2040 nM; GI50 [31]: 1630 nM; GI50 [32]: 1890 nM; GI50 [33]: 1570 nM; GI50 [34]: 750 nM; GI50 [35]: 1460 nM; GI50 [36]: 1790 nM; GI50 [37]: 5470 nM
C=C1C(=O)O[C@@H]2[C@H]3O[C@]3(C)CC/C=C(/COC(=O)c3cc4ccccc4s3)CC[C@@H]12	2060	13900	490	400	510	3330	2020	1540	2210	380	560	1600	1740	2700	1880	2090	1770	1760	200	1520	GI50 [21]: 1400 nM; GI50 [22]: 1750 nM; GI50 [23]: 1980 nM; GI50 [24]: 2140 nM; GI50 [25]: 1680 nM; GI50 [26]: 1850 nM; GI50 [27]: 10100 nM; GI50 [28]: 590 nM; GI50 [29]: 1800 nM; GI50 [30]: 2000 nM; GI50 [31]: 1890 nM; GI50 [32]: 1780 nM; GI50 [33]: 980 nM; GI50 [34]: 400 nM; GI50 [35]: 1230 nM; GI50 [36]: 1820 nM; GI50 [37]: 2040 nM
C=C1C(=O)O[C@@H]2[C@H]3O[C@]3(C)CC/C=C(/COC(=O)c3cc4cc(F)ccc4[nH]3)CC[C@@H]12	1850	11600	1130	1150	1430	7100	1770	1620	3040	1020	2000	1550	1900	2800	2260	5040	2280	1790	1050	1820	GI50 [21]: 1200 nM; GI50 [22]: 2020 nM; GI50 [23]: 2690 nM; GI50 [24]: 1980 nM; GI50 [25]: 1380 nM; GI50 [26]: 1890 nM; GI50 [27]: 3350 nM; GI50 [28]: 1500 nM; GI50 [29]: 2170 nM; GI50 [30]: 1760 nM; GI50 [31]: 2070 nM; GI50 [32]: 1980 nM; GI50 [33]: 1650 nM; GI50 [34]: 910 nM; GI50 [35]: 1470 nM; GI50 [36]: 1670 nM; GI50 [37]: 3080 nM
